This note sets out measurements from ChEMBL document CHEMBL4219118, “Cathepsin B inhibitors: Further exploration of the nitroxoline core” (Bioorg Med Chem Lett, 2018).

Calls of active or inactive are those of the source. No cut-off for these calls is given here. Some results are limits rather than exact numbers.

In series [1] the target is T1, Cathepsin B (Homo sapiens, UniProt P07858). In words: Mixed inhibition of recombinant human cathepsin B exopeptidase activity assessed as inhibitory constant for enzyme-inhibitor complex using Abz-Gly-Ile-Val-Arg-Ala-Lys(Dnp)-OH as substrate in presence of pH 5 acetate buffer by fluorescence assay.
The target in series [2] is T1, Cathepsin B. In words: Non-competitive inhibition of recombinant human cathepsin B endopeptidase activity assessed as inhibitory constant for enzyme-substrate-inhibitor complex using Z-Arg-Arg-AMC as substrate in presence of pH 6 phosphate buffer by fluorescence assay.
Series [3] addresses T1, Cathepsin B. In words: Competitive inhibition of recombinant human cathepsin B endopeptidase activity assessed as inhibitory constant for enzyme-inhibitor complex using Z-Arg-Arg-AMC as substrate in presence of pH 4.5 acetate buffer by fluorescence assay. Particulars: read-out: Ki. An outline of the steps:
(§1)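 Recombinant cathepsin B endopeptidase activity assayed with the small substrate Z-Arg-Arg-AMC at pH 4.5. Acidic conditions chosen to shift the enzyme toward the closed (exopeptidase) conformation. Ki reported.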

In series [4] the target is T1, Cathepsin B. The series can be described thus: Non-competitive inhibition of recombinant human cathepsin B endopeptidase activity assessed as inhibitory constant for enzyme-inhibitor complex using Z-Arg-Arg-AMC as substrate in presence of pH 6 phosphate buffer by fluorescence assay.
Series [5] has as its target T1, Cathepsin B. The series can be described thus: Mixed inhibition of recombinant human cathepsin B exopeptidase activity assessed as inhibitory constant for enzyme-substrate-inhibitor complex using Abz-Gly-Ile-Val-Arg-Ala-Lys(Dnp)-OH as substrate in presence of pH 5 acetate buffer by fluorescence assay.
For series [6], the target named is T1, Cathepsin B. In words: Non-competitive inhibition of recombinant human cathepsin B exopeptidase activity assessed as inhibitory constant for enzyme-inhibitor complex using Abz-Gly-Ile-Val-Arg-Ala-Lys(Dnp)-OH as substrate in presence of pH 5 acetate buffer by fluorescence assay.
Series [7] deals with T1, Cathepsin B. In words: Non-competitive inhibition of recombinant human cathepsin B exopeptidase activity assessed as inhibitory constant for enzyme-substrate-inhibitor complex using Abz-Gly-Ile-Val-Arg-Ala-Lys(Dnp)-OH as substrate in presence of pH 5 acetate buffer by fluorescence assay.
Series [8] addresses T1, Cathepsin B. In words: Mixed inhibition of recombinant human cathepsin B endopeptidase activity assessed as inhibitory constant for enzyme-substrate-inhibitor complex using Z-Arg-Arg-AMC as substrate in presence of pH 6 phosphate buffer by fluorescence assay.
Series [9] concerns the target T1, Cathepsin B. In words: Mixed inhibition of recombinant human cathepsin B endopeptidase activity assessed as inhibitory constant for enzyme-inhibitor complex using Z-Arg-Arg-AMC as substrate in presence of pH 6 phosphate buffer by fluorescence assay.
Series [10] addresses T1, Cathepsin B. In words: Inhibition of cathepsin B in human MCF-10A neoT cells assessed as proteolysis of extracellular membrane by measuring decrease in intracellular degradation of DQ-collagen 4 at 50 uM incubated for 2 hrs followed by DQ-collagen addition measured for 2 hrs by propidium iodide staining based flow cytometry relative to control. Format: cell-based. An outline of the steps:
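MCF-10A neoT cells (6 × 10⁴) treated with compound or DMSO. Intracellular DQ-collagen IV degradation measured by flow cytometry, with unlabeled cells as background. Reduction expressed versus DMSO. Mean of n = 3, run in duplicate.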
For orientation: In flow cytometry, cells or beads pass a laser one at a time.

In series [11] the target is T1, Cathepsin B. In words: Inhibition of recombinant human cathepsin B exopeptidase activity assessed as inhibitory constant for enzyme-inhibitor complex using Abz-Gly-Ile-Val-Arg-Ala-Lys(Dnp)-OH as substrate in presence of pH 5 acetate buffer by fluorescence assay.
The target in series [12] is T1, Cathepsin B. In words: Inhibition of recombinant human cathepsin B endopeptidase activity assessed as inhibitory constant for enzyme-substrate-inhibitor complex using Z-Arg-Arg-AMC as substrate in presence of pH 6 phosphate buffer by fluorescence assay.
The target in series [13] is T1, Cathepsin B. The series can be described thus: Inhibition of recombinant human cathepsin B endopeptidase activity assessed as inhibitory constant for enzyme-inhibitor complex using Z-Arg-Arg-AMC as substrate in presence of pH 4.5 acetate buffer by fluorescence assay. An outline of the steps:
as §1

Series [14] addresses T1, Cathepsin B. In words: Inhibition of recombinant human cathepsin B exopeptidase activity assessed as inhibitory constant for enzyme-substrate-inhibitor complex using Abz-Gly-Ile-Val-Arg-Ala-Lys(Dnp)-OH as substrate in presence of pH 5 acetate buffer by fluorescence assay.
Series [15] concerns U-87 MG. The series can be described thus: Cytotoxicity against human U87MG cells assessed as decrease in cell viability after 72 hrs by MTS assay. Format: cell-based. Particulars: u-87mg atcc.
For series [16], the target named is T1, Cathepsin B. The series can be described thus: Inhibition of cathepsin B in human MCF-10A neoT cells assessed as proteolysis of extracellular membrane by measuring decrease in extracellular degradation of DQ-collagen 4 at 5 uM incubated for 6 hrs measured for 2 hrs by fluorescence based spectrofluorimetric assay relative to control. Format: cell-based. An outline of the steps:
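MCF-10A neoT cells (5 × 10⁴) incubated with DQ-collagen IV in the presence of compound or DMSO. Extracellular degradation product read by spectrofluorimetry. Mean of n = 3, six replicates per experiment.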

Series [17] has as its system MCF-10A-neoT. In words: Cytotoxicity against human MCF10AneoT cells assessed as decrease in cell viability after 72 hrs by MTS assay. Type of series: cell-based. In general terms: Tetrazolium dyes change colour on reduction, which living cells bring about.
In series [18] the target is T1, Cathepsin B. The series can be described thus: Uncompetitive inhibition of recombinant human cathepsin B endopeptidase activity assessed as inhibitory constant for enzyme-substrate-inhibitor complex using Z-Arg-Arg-AMC as substrate in presence of pH 6 phosphate buffer by fluorescence assay.

The Ki is a dissociation constant, usually derived from enzyme kinetics or from competition with a known ligand. On to `N#CCNC(=O)c1ccc2c([N+](=O)[O-])cc([N+](=O)[O-])c(O)c2n1`, for which the Ki in series [1] is 201 µM; in [2], 160 µM; in series [3] it was 29 µM; in series [4], 160 µM; in [5], 34 µM.
With `O=C(O)c1ccc2c([N+](=O)[O-])ccc(O)c2n1`, the Ki in series [6] stood at 240 µM; in series [2], 139 µM; in series [4] it was 139 µM; in series [7], 240 µM.
Take `N#CCNC(=O)c1cc([N+](=O)[O-])ccc1O`: the Ki in series [6] worked out at 168 µM; in [2], 271 µM; in series [4] it was 271 µM; in [7], 168 µM.
On to `Nc1ccc2c([N+](=O)[O-])ccc(O)c2n1`, for which the inhibitory constant (Ki) in series [6] was found to be 329 µM; in [2] it was 202 µM; in series [4] it was 202 µM; in series [7], 329 µM.
With `N#Cc1ccc2c([N+](=O)[O-])ccc(O)c2n1`, the inhibition constant (Ki) in [6] came to 214 µM; in series [3] it was 123 µM; in series [8] it was 68 µM; in [9], 142 µM; in series [7] it was 214 µM.
Turning to `CN(CC#N)C(=O)c1cc([N+](=O)[O-])c2cccnc2c1O`, the Ki in series [6] turned out to be 121 µM; in series [2] it was 185 µM; in series [4], 185 µM; in series [7], 121 µM.
Turning to `CN(CC#N)C(=O)c1ccc2c([N+](=O)[O-])ccc(O)c2n1`, the inhibition constant Ki in series [6] was 205 µM; in series [8], 263 µM; in series [9] it was 102 µM; in [7], 205 µM.
In the case of `COCCCOc1cc(-c2ccc([N+](=O)[O-])c3cccnc23)ccc1OC`, the inhibition constant (Ki) in series [1] was determined as 118 µM; in [2], 323 µM; in series [4], 323 µM; in series [5] it was 22 µM.
For the molecule `Cn1cccc1-c1ccc([N+](=O)[O-])c2cccnc12`, the Ki in series [6] is 224 µM; in series [2] it was 333 µM; in series [4], 333 µM; in [7], 224 µM.
`N#CCN(Cc1ccccc1)C(=O)c1cc([N+](=O)[O-])ccc1O`: the Ki in series [6] came out at 96 µM; in series [2] it was 342 µM; in [4], 342 µM; in series [7], 96 µM.
With `O=C(c1cc([N+](=O)[O-])ccc1O)N1CCOCC1`, the Ki was found to be 176 µM in series [6], 237 µM in [2], 237 µM in [4] and 176 µM in [7].
With `O=C(c1cc([N+](=O)[O-])c2cccnc2c1O)N1CCOCC1`, the Ki in series [6] is 122 µM; in [2], 136 µM; in series [4], 136 µM; in [7], 122 µM.
The term inhibition denotes the drop in the measured response relative to a control, in per cent. Consider `CCCNC(=O)[C@H]1O[C@@H]1C(=O)N[C@H](C(=O)N1CCC[C@H]1C(=O)OC)[C@@H](C)CC`, for which the inhibition result in series [10] was “Active”.
On to `N#CCNC(=O)c1ccc2c([N+](=O)[O-])ccc(O)c2n1`, for which the Ki in series [6] was found to be 190 µM; in [8] it was 116 µM; in series [9] it was 180 µM; in series [7] it was 190 µM.
Take `CC(=O)c1ccc(-c2ccc(-c3ccc([N+](=O)[O-])c4cccnc34)s2)cc1`: the inhibition constant Ki result in [11], in series [12], in series [13] and in series [14] was “Not Active” each time.
Consider `O=[N+]([O-])c1cccc(-c2ccc([N+](=O)[O-])c3cccnc23)c1`, for which the Ki result in series [11], in series [12], in series [13] and in series [14] was “Not Active” each time.
`COCCN(CC1CCN(Cc2nc3ccccc3s2)CC1)C(=O)c1cc([N+](=O)[O-])c2cccnc2c1O`: the inhibitory constant (Ki) in series [6] amounted to 181 µM; in series [8] it was 41 µM; in series [9], 200 µM; in series [7] it was 181 µM.
`O=[N+]([O-])c1ccc(O)c(CN2CCOCC2)c1`: the inhibition constant (Ki) turned out to be 97 µM in series [6], 212 µM in series [2], 212 µM in series [4] and 97 µM in series [7].
For the molecule `N#CCN(Cc1ccccc1)C(=O)c1cc([N+](=O)[O-])c2cccnc2c1O`, the inhibition constant Ki in series [1] was 185 µM; in series [3] it was 132 µM; in series [8] it was 64 µM; in [9], 182 µM; in [5], 32 µM. Moreover, the values for the inhibition in series [10] and in [16] were < 10% and 60%, respectively. Moreover, the Activity entry in series [15] and in series [17] was “Non-Toxic” throughout.
Take `COCCN(CC1CCN(Cc2nc3ccccc3o2)CC1)C(=O)c1cc([N+](=O)[O-])c2cccnc2c1O`: the inhibition constant (Ki) entry in series [11], in [12], in [13] and in series [14] was “Not Active” in each case.
Consider `CC1CCN(C(=O)c2cc([N+](=O)[O-])c3cccnc3c2O)CC1`, for which the inhibition constant (Ki) in series [6] worked out at 162 µM; in series [8] it was 94 µM; in [9], 143 µM; in series [7] it was 162 µM.
With `N#CCN(Cc1ccccc1)Cc1cc([N+](=O)[O-])ccc1O`, the Ki result in series [11], in series [12], in [13] and in series [14] was “Not Active” each time.
As for `CC(=O)c1ccc(-c2ccc(-c3ccc([N+](=O)[O-])c4cccnc34)n2C)cc1`, the Ki entry in series [11], in [12], in series [13] and in series [14] was “Not Active” in each case.
Consider `O=C(c1cc([N+](=O)[O-])c2cccnc2c1O)N1CCCCC1`, for which the Ki amounted to 364 µM in series [6], 171 µM in series [8], 311 µM in series [9] and 364 µM in series [7].
As for `N#CC1(NC(=O)c2ccc3c([N+](=O)[O-])ccc(O)c3n2)CC1`, the Ki in series [6] came out at 154 µM; in series [8], 66 µM; in series [9], 157 µM; in series [7] it was 154 µM.
Regarding `O=[N+]([O-])c1ccc(O)c(CN2CCCCC2)c1`, the inhibition constant (Ki) result in [11], in series [12], in series [13] and in series [14] was “Not Active” in each case.
On to `CN(CC#N)Cc1ccc2c([N+](=O)[O-])ccc(O)c2n1`, for which the Ki result in series [11], in series [12], in [13] and in [14] was “Not Active” throughout.
As to `CN(CC#N)C(=O)c1ccc2c([N+](=O)[O-])cc([N+](=O)[O-])c(O)c2n1`, the Ki in [1] came out at 257 µM; in series [8], 122 µM; in [9], 341 µM; in series [5], 109 µM.
Take `Cc1cccc(-c2ccc([N+](=O)[O-])c3cccnc23)c1`: the inhibition constant (Ki) entry in [11], in series [12], in series [13] and in [14] was “Not Active” throughout.
Consider `N#Cc1ccc2c([N+](=O)[O-])cc([N+](=O)[O-])c(O)c2n1`, for which the Ki came to 192 µM in [6], 39 µM in series [18] and 192 µM in [7].
With `N#CCN(Cc1ccccc1)C(=O)c1ccc2c([N+](=O)[O-])ccc(O)c2n1`, the Ki amounted to 156 µM in series [1], 34 µM in series [18] and 18 µM in [5].
